The record followed here is ChEMBL document CHEMBL5532644, “Discovery of 4-hydroxyl pyrazole derivatives as potent ferroptosis inhibitors” (Eur J Med Chem, 2024).

Each structure is given as a SMILES string. Activity calls are given as the source filed them. The rule behind the calls is not given here.

The term EC50 denotes the concentration that produces a half-maximal response.

The test system of assay [1] is HT-1080. Kind of assay: Anti-ferroptotic activity in human HT-1080 cells assessed as cell viability incubated for 24 hrs by Cell-titer-glo assay. In kind it is functional, cell-based. A digest of the protocol: (§1)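 Seeded at 2000–5000 cells/well; 24 h later cells were co-treated with 1 μM RSL3 and graded inhibitor concentrations for 24 h, then viability was read. EC50 came from sigmoidal nonlinear regression fits. Three independent experiments, means ± SD. HT-1080 and H9c2 were grown in DMEM; BJ in α-MEM with nonessential amino acids and 1 mM pyruvate; all media had 10% FBS.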

For assay [2], the system named is HT-1080. As to the kind of experiment: Anti-ferroptotic activity against imidazole ketone erastin (IKE) induced ferroptosis in human HT-1080 cells assessed as cell viability incubated for 24 hrs by Cell-titer-glo assay. The format is functional, cell-based. Particulars: HT-1080, 24 h. In outline:
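HT-1080 cells (DMEM, 10% FBS) were seeded at 2000–5000/well. After 24 h they received 2.5 μM IKE plus graded inhibitor concentrations for 24 h, and viability was measured. EC50 came from sigmoidal nonlinear regression. Three independent experiments, means ± SD.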

The test system of assay [3] is HT-1080. Kind of assay: Anti-ferroptotic activity against RSL3 induced ferroptosis in human HT-1080 cells assessed as cell viability incubated for 24 hrs by Cell-titer-glo assay. Particulars: HT-1080, 24 h. The format is functional, cell-based. A digest of the protocol: as §1
For assay [4], the system named is 786-0. As to the kind of experiment: Anti-ferroptotic activity against RSL3 induced ferroptosis in human 786-0 cells assessed as cell viability incubated for 24 hrs by Cell-titer-glo assay. To be noted: 786-0, 24 h. The format is functional, cell-based. A digest of the protocol:
as §1

For the next assay, the system named is BJ. Kind of assay: Anti-ferroptotic activity against RSL3 induced ferroptosis in human BJ cells assessed as cell viability incubated for 24 hrs by Cell-titer-glo assay. The format is functional, cell-based. In outline:
as §1

A further assay has as its system H9c2. Kind of assay: Anti-ferroptotic activity against RSL3 induced ferroptosis in rat H9c2 cells assessed as cell viability incubated for 24 hrs by Cell-titer-glo assay. To be noted: H9c2, 24 h. The format is functional, cell-based. In outline:
as §1

In assay [5] the test system is 786-0. Kind of assay: Inhibition of RSL3-induced ferroptosis in human 786-0 cells assessed as recovery of shrunken cells at 1 uM measured after 1 day by light microscopy based analysis. In kind it is functional, cell-based. A digest of the protocol: (§2)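 786-O cells were seeded at 5000/well. After 24 h, 1 μM RSL3 was added together with inhibitor at 1 or 0.0625 μM. After one day of incubation, cell morphology (shrinkage, membrane rupture) was inspected by light microscopy.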

In assay [6] the test system is 786-0. Kind of assay: Inhibition of RSL3-induced ferroptosis in human 786-0 cells assessed as recovery of membrane rupture at 1 uM measured after 1 day by light microscopy based analysis. The format is functional, cell-based. A digest of the protocol:
as §2

Assay [7] relates to 786-0. Kind of assay: Inhibition of RSL3-induced ferroptosis in human 786-0 cells assessed as recovery in loss of cell morphology at 1 uM measured after 1 day by light microscopy based analysis. The format is functional. A digest of the protocol:
as §2

Assay [8] has as its system 786-0. As to the kind of experiment: Inhibition of RSL3-induced ferroptosis in human 786-0 cells assessed as recovery of shrunken cells at 0.0625 uM measured after 1 day by light microscopy based analysis. In kind it is functional, cell-based. In outline:
as §2

Assay [9] concerns 786-0. Kind of assay: Inhibition of RSL3-induced ferroptosis in human 786-0 cells assessed as recovery of membrane rupture at 0.0625 uM measured after 1 day by light microscopy based analysis. The format is functional, cell-based. In outline: as §2
Assay [10] relates to 786-0. Kind of assay: Inhibition of RSL3-induced ferroptosis in human 786-0 cells assessed as recovery from loss of cell morphology at 0.0625 uM measured after 1 day by light microscopy based analysis. In kind it is functional. In outline: as §2
Assay [11] can be described thus: Antioxidant activity assessed as DPPH radical scavenging activity incubated for 1 hr by spectrophotometric analysis. In kind it is functional. A digest of the protocol:
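Compound in DMSO was mixed with methanolic DPPH to give 40 μM DPPH (final) across a range of compound concentrations. After 1 h at room temperature, absorbance was read at 517 nm. Scavenging % = [A(DMSO) − A(sample)]/[A(DMSO) − A(methanol)] × 100, with DMSO as zero control and methanol as blank.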
(Loss of DPPH colour is used to gauge radical scavenging.)

A short description of assay [12]: Antioxidant activity assessed as ABTS radical scavenging activity measured for 6 mins by absorbance based analysis. In kind it is functional. In outline:
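ABTS (14 mM stock in water) was oxidised with 2.45 mM (final) potassium persulfate in the dark at room temperature for 18 h. The radical was diluted to 100 μM in 50 mM sodium phosphate, pH 7.4. Compounds (1–100 μM) were added, incubated at 30 °C for 6 min, and absorbance was read at 415 nm.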

Assay [13] relates to HT-1080. As to the kind of experiment: Anti-ferroptotic activity against RSL3 induced ferroptosis in human HT-1080 cells assessed as decrease in lipid peroxidation at 1 uM measured after 8 hrs by C11-BODIPY staining based flow cytometric analysis (reference value: 3.06%). The format is functional. More on the design: scale not given: the % may be the effect or the level left. On the technique in general: A flow cytometer gives signals particle by particle.

For assay [14], the system named is HT-1080. As to the kind of experiment: Anti-ferroptotic activity in human HT-1080 cells assessed as suppression of erastin induced cytosolic ROS accumulation at 1 uM incubated for 24 hrs by DCFH-DA staining based confocal microscopy analysis. The format is functional, cell-based. A digest of the protocol:
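HT-1080 cells on glass coverslips (4 × 10^5/well, overnight) were co-treated for 24 h with 5 μM erastin and either DMSO or inhibitor at 1 μM. Cells were washed with PBS, loaded with 10 μM (final) DCFH-DA at 37 °C for 20 min, washed three times and imaged by confocal laser scanning microscopy.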

A short description of assay [15]: Metal chelating activity assessed as Fe3+ chelation at 20 mM at […] absorbance. In outline: (§3)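 Compound was dissolved in MeOH at 20 mM and mixed with FeSO4 (Fe2+) or FeCl3 (Fe3+) at 10 mM. Samples were diluted with MeOH/H2O, UV–vis spectra were recorded, and the absorption peak at 261 nm was quantified.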
Assay [16] in a line: Metal chelating activity assessed as Fe2+ chelation at 20 mM at […] absorbance. A digest of the protocol: as §3
Assay [17] can be described thus: Metal chelating activity assessed as Fe3+ chelation by measuring change in UV-vis absorption at 20 mM at […] absorbance. In outline: as §3
Assay [18] is described as follows: Metal chelating activity assessed as Fe2+ chelation by measuring change in UV-vis absorption at 20 mM at […] absorbance. A digest of the protocol:
as §3

As to `CCOC(=O)c1ccc(NC2CCCCC2)c(N)c1`, the concentration giving a half-maximal response (EC50) in the assay with HT-1080 [1] (Homo sapiens, HT-1080, 24 h) was determined as 23.4 nM; in the assay on HT-1080 [2], 75.2 nM; in the assay on HT-1080 [3], 23.4 nM; with 786-0 [4], 253 nM; in the assay on BJ it was 38.2 nM; in the assay with H9c2, 68.6 nM. Moreover, the inhibition result in the assay on 786-0 [5], with 786-0 [6] and in the assay on 786-0 [7] was “Active” throughout. Also, the inhibition entry in the assay on 786-0 [8], in the assay with 786-0 [9] and with 786-0 [10] was “inactive” each time. Further, the Activity in assay [11] came to 6.48 µM; in assay [12] it was 49.8 µM; in the assay with HT-1080 [13] it was 9.2%.
On to `COc1ccc(-c2[nH]nc(-c3ccc(Cl)cc3)c2O)cc1`, for which the EC50 with HT-1080 [1] (Homo sapiens, HT-1080, 24 h) turned out to be 23.1 nM.
The same measure, in the same setting: to `Oc1c(-c2ccccc2)n[nH]c1-c1ccc(Br)cc1` belongs 22.6 nM.
The same measure, in the same setting: to `Oc1c(-c2ccccc2)n[nH]c1-c1ccccc1` belongs 69.1 nM; to `CCCCc1[nH]nc(-c2ccccc2)c1O`, 150 nM.
Regarding `Oc1c(-c2ccc(Cl)cc2)n[nH]c1-c1cccc2ccccc12`, the concentration for a half-maximal effect (EC50) with HT-1080 [1] (Homo sapiens, HT-1080, 24 h) amounted to 44.8 nM.
Same read-out and setting: to `CCNC(=O)c1ccc(-c2[nH]nc(-c3ccc(Cl)cc3)c2O)cc1` belongs 81.9 nM.
With `Oc1ccc(-c2[nH]nc(-c3ccc(Cl)cc3)c2O)cc1`, the EC50 was 8.6 nM in the assay on HT-1080 [1] (Homo sapiens, HT-1080, 24 h); 48.3 nM in the assay on HT-1080 [2]; 8.6 nM in the assay on HT-1080 [3]; 89.7 nM in the assay on 786-0 [4]; 11.3 nM in the assay with BJ; 43.3 nM in the assay with H9c2. Moreover, the inhibition entry with 786-0 [5], in the assay on 786-0 [6], in the assay with 786-0 [7], in the assay with 786-0 [8], in the assay on 786-0 [9] and in the assay on 786-0 [10] was “Active” each time. The Activity in assay [11] turned out to be 3.94 µM; in assay [12], 6.3 µM; with HT-1080 [13], 1.42%. Moreover, the result in the assay on HT-1080 [14] was Active. The outcome in assay [15], in assay [16], in assay [17] and in assay [18] was inactive.
In the case of `Oc1c(-c2ccc(Cl)cc2)n[nH]c1-c1ccccc1`, the EC50 in the assay with HT-1080 [1] (Homo sapiens, HT-1080, 24 h) was 30.8 nM; with HT-1080 [1] (ht-1080), 18.9 nM. Besides, the Activity came to 4.97 µM in [11] and 112 µM in assay [12].
`COc1ccc(-c2n[nH]c(-c3ccccc3)c2O)cc1`: the EC50 in the assay on HT-1080 [1] (Homo sapiens, HT-1080, 24 h) is 24.8 nM; in the assay on HT-1080 [1] (ht-1080), 32.1 nM.
For `Cc1ccc(-c2[nH]nc(-c3ccc([N+](=O)[O-])cc3)c2O)cc1`, in the assay on HT-1080 [1] (Homo sapiens, HT-1080, 24 h), the concentration giving a half-maximal response (EC50) turned out to be 120 nM.
Consider `Oc1c(-c2ccc(-c3ccccc3)cc2)n[nH]c1-c1ccccc1`, for which the concentration giving a half-maximal response (EC50) in the assay on HT-1080 [1] (Homo sapiens, HT-1080, 24 h) stood at 39.5 nM.
As to `Oc1ccc(-c2[nH]nc(-c3ccc(Cl)cc3)c2O)cc1O`, the EC50 with HT-1080 [1] (Homo sapiens, HT-1080, 24 h) was 26.1 nM.
Take `O=C(O)c1ccc(-c2[nH]nc(-c3ccc(Cl)cc3)c2O)cc1`: the EC50 in the assay with HT-1080 [1] (Homo sapiens, HT-1080, 24 h) was more than 1000 nM.
Still for that read-out and setting: to `Oc1c(-c2cccc(Cl)c2)n[nH]c1-c1ccccc1` belongs 187 nM; to `Oc1c(-c2ccc(Cl)cc2Cl)n[nH]c1-c1ccccc1`, 56.6 nM; to `O=C(NO)c1ccc(-c2[nH]nc(-c3ccc(Cl)cc3)c2O)cc1`, 80.2 nM.
The same measure, in the same setting: for `Oc1c(-c2ccccc2Cl)n[nH]c1-c1ccccc1` the value was 94.9 nM; for `Oc1c(-c2ccc(Cl)cc2)n[nH]c1-c1ccc(F)cc1`, 52.7 nM.
As for `Oc1c(-c2ccc(F)cc2)n[nH]c1-c1ccccc1`, the EC50 in the assay on HT-1080 [1] (Homo sapiens, HT-1080, 24 h) came to 79.6 nM; with HT-1080 [1] (ht-1080), 42.4 nM.
`Cn1nc(-c2ccc(Cl)cc2)c(N)c1-c1ccccc1`: the concentration giving a half-maximal response (EC50) with HT-1080 [1] (Homo sapiens, HT-1080, 24 h) is 720 nM. In addition, the values for the Activity in assay [11] and in [12] were 14.6 µM and more than 200 µM, respectively.
Turning to `CN(C)CCCNC(=O)c1ccc(-c2[nH]nc(-c3ccc(Cl)cc3)c2O)cc1`, in the assay on HT-1080 [1] (Homo sapiens, HT-1080, 24 h), the half-maximal effective concentration (EC50) was found to be 44.8 nM.
As to `Oc1c(-c2ccc(Cl)cc2)n[nH]c1-c1ccc(C(F)(F)F)cc1`, the EC50 with HT-1080 [1] (Homo sapiens, HT-1080, 24 h) amounted to 187 nM.
The same measure, in the same setting: to `Oc1c(-c2ccc(Cl)cc2)n[nH]c1-c1cnc[nH]1` belongs 25.9 nM.
Still for that read-out and setting: to `Cn1nc(-c2ccc(Cl)cc2)c(O)c1-c1ccccc1` belongs 22 nM.
`COc1ccc(-c2[nH]nc(-c3ccc(Cl)cc3)c2O)cc1OC`: in the assay on HT-1080 [1] (Homo sapiens, HT-1080, 24 h), the EC50 came out at 31.7 nM.
In the case of `Oc1c(-c2ccc(Cl)cc2)nn(-c2ccccc2)c1-c1ccccc1`, in the assay on HT-1080 [1] (Homo sapiens, HT-1080, 24 h), the EC50 is 24.6 nM.
For `Oc1c(-c2ccc3c(c2)OCO3)n[nH]c1-c1ccccc1`, the EC50 in the assay with HT-1080 [1] (Homo sapiens, HT-1080, 24 h) worked out at 27.4 nM.
Same read-out and setting: for `Oc1c(-c2ccccc2)n[nH]c1-c1ccco1` the value was more than 1000 nM; for `COC(=O)c1ccc(-c2[nH]nc(-c3ccc(Cl)cc3)c2O)cc1`, 51.1 nM.
Same read-out and setting: for `Oc1c(-c2ccc(C(F)(F)F)cc2)n[nH]c1-c1ccccc1` the value was 79.6 nM.
In the case of `Clc1ccc(-c2cc(-c3ccccc3)n[nH]2)cc1`, in the assay with HT-1080 [1] (Homo sapiens, HT-1080, 24 h), the EC50 was more than 1000 nM. Besides, the Activity in [11] is more than 100 µM; in [12], more than 200 µM.
